Measured values reported in ChEMBL document CHEMBL1129982, “Structure-activity relationships in a series of orally active gamma-hydroxy butenolide endothelin antagonists” (J Med Chem, 1997).

How the values were obtained:
Endothelin-1 receptor = molecular target: T1, Endothelin-1 receptor (Homo sapiens, UniProt P25101); experiment: Binding affinity against human cloned endothelin A receptor expressed in LTK-cells; format: cell-based
T1 sequence (P25101 whole entry): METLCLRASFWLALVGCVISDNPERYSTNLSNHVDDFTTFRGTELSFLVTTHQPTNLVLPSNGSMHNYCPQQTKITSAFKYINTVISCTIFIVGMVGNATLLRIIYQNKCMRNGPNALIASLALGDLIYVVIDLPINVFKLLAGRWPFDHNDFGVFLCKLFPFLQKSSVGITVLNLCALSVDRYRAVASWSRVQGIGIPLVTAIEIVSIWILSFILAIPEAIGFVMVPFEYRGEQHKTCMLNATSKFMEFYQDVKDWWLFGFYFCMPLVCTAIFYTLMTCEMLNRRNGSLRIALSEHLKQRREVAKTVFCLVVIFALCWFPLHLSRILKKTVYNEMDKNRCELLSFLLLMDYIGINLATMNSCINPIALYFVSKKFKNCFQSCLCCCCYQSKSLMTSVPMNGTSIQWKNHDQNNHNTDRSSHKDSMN
In short: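 Radioligand binding to cloned human ETA (Ltk⁻ cells) and ETB (CHO-K1 cells) receptors. Selectivity expressed as ETB IC50/ETA IC50.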

[1] = molecular target: T2, Endothelin receptor type B (Homo sapiens, UniProt P24530); experiment: Binding affinity against human cloned Endothelin B receptor expressed in CHO-K1 cells; format: cell-based
T2 sequence (P24530 whole entry): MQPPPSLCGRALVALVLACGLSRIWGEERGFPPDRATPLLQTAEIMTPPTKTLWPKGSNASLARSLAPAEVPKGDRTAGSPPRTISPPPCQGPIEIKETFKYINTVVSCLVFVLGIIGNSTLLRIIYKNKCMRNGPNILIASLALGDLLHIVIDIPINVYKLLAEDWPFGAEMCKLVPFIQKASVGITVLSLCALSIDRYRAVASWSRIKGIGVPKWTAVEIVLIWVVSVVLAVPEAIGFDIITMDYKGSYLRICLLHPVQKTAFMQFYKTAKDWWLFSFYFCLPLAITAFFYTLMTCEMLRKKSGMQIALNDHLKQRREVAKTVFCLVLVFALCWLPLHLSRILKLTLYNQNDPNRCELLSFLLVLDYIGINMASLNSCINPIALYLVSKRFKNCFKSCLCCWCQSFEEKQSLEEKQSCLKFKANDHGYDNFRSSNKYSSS
In short: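 Radioligand binding to cloned human ETA (Ltk⁻ cells) and ETB (CHO-K1 cells) receptors. […] Selectivity expressed as ETB IC50/ETA IC50.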

Row | Compound | IC50 (Endothelin-1 receptor) | IC50 [1]
1 | COc1ccc(C2(O)OC(=O)C(c3ccc4c(c3)OCO4)=C2Cc2cccc(C(=O)O)c2)cc1 (stereo not drawn) | 50 nM | > 2500 nM
2 | COc1ccccc1C1(O)OC(=O)C(c2ccc3c(c2)OCO3)=C1Cc1ccccc1 (stereo not drawn) | 480 nM | > 2500 nM
3 | O=C1OC(O)(c2ccc(OCc3ccccc3)cc2)C(Cc2ccccc2)=C1c1ccc2c(c1)OCO2 (stereo not drawn) | 950 nM | –
4 | COc1ccc(C2(O)OC(=O)C(c3cc(OC)c(OC)c(OC)c3)=C2Cc2ccccc2)cc1 (stereo not drawn) | 1300 nM | 1600 nM
5 | COc1ccc(C2(O)OC(=O)C(c3ccc4c(c3)OCO4)=C2Cc2ccc(C)cc2)cc1 (stereo not drawn) | – | > 2500 nM
6 | COc1ccc(CC2=C(c3ccc(C)cc3)C(=O)OC2(O)c2ccc(OC)cc2)cc1 (stereo not drawn) | – | > 2500 nM
7 | COc1ccc(C2(O)OC(=O)C(c3ccc4c(c3)OCO4)=C2Cc2ccc(OC)c(OC)c2OC)cc1 (stereo not drawn) | 12 nM | 2000 nM
8 | COc1ccc(C2(O)OC(=O)C(c3ccc4c(c3)OCO4)=C2Cc2ccc(S(C)(=O)=O)cc2)cc1 (stereo not drawn) | 4 nM | 3000 nM
9 | COC(=O)c1ccc(CC2=C(c3ccc4c(c3)OCO4)C(=O)OC2(O)c2ccc(OC)cc2)cc1 (stereo not drawn) | 11 nM | –
10 | COC(=O)c1ccc(C2(O)OC(=O)C(c3ccc4c(c3)OCO4)=C2Cc2ccccc2)cc1 (stereo not drawn) | 400 nM | > 2500 nM
11 | COc1ccc(C2(O)OC(=O)C(c3ccc4c(c3)OCO4)=C2Cc2cccc(C(F)(F)F)c2)cc1 (stereo not drawn) | 43 nM | > 2500 nM
12 | COc1ccc(C2(O)OC(=O)C(c3ccc4c(c3)OCO4)=C2Cc2ccc3ccccc3c2)cc1 (stereo not drawn) | 14 nM | > 2500 nM
13 | COc1ccc(CC2=C(c3ccc(OC)cc3)C(=O)OC2(O)c2ccc(OC)cc2)cc1 (stereo not drawn) | – | 9000 nM
14 | COc1ccc(C2(O)OC(=O)C(c3ccc4c(c3)OCO4)=C2Cc2cc(OC)ccc2OC)cc1 (stereo not drawn) | 2.1 nM | –
15 | COc1ccc(C2(O)OC(=O)C(c3cccc(OC)c3)=C2Cc2ccccc2)cc1 (stereo not drawn) | 90 nM | 12000 nM
16 | COc1ccc(C2(OC)OC(=O)C(c3ccc4c(c3)OCO4)=C2Cc2ccccc2)cc1 (stereo not drawn) | 300 nM | > 25000 nM
17 | COc1ccc(C2(OC)OC(=O)C(c3ccc4c(c3)OCO4)=C2Cc2cc(OC)c(OC)c(OC)c2)cc1 (stereo not drawn) | 600 nM | > 2500 nM
18 | COc1ccc(C2(O)OC(=O)C(c3ccc(OC)cc3OC)=C2Cc2ccccc2)cc1 (stereo not drawn) | 300 nM | –
19 | COc1ccc(C2(O)OC(=O)C(c3ccc4c(c3)OCO4)=C2Cc2ccc(O)cc2)cc1 (stereo not drawn) | 8 nM | > 250 nM
20 | COc1ccc(C2(O)OC(=O)C(c3ccc4c(c3)OCO4)=C2Cc2nccc3ccccc23)cc1 (stereo not drawn) | 10 nM | 3200 nM

Row | Compound | IC50 (Endothelin-1 receptor) | IC50 [1]
21 | COc1ccc(C2(O)OC(=O)C(c3cc(OC)c4c(c3)OCO4)=C2Cc2ccccc2)cc1 (stereo not drawn) | 6.7 nM | 640 nM
22 | CCC1=C(c2ccc3c(c2)OCO3)C(=O)OC1(O)c1ccc(OC)cc1 (stereo not drawn) | 320 nM | –
23 | COc1ccc(C2(O)OC(=O)C(c3ccc4c(c3)OCO4)=C2CC2CCCC2)cc1 (stereo not drawn) | 10 nM | 630 nM
24 | COc1ccc(C2(O)OC(=O)C(c3ccc4c(c3)OCO4)=C2Cc2cc(OC)c(OC)cc2OC)cc1 (stereo not drawn) | 1.8 nM | –
25 | COc1ccc(C2(O)OC(=O)C(c3ccc4c(c3)OCO4)=C2Cc2cc(OC)cc(OC)c2)cc1 (stereo not drawn) | 1.7 nM | –
26 | CC(C)Oc1ccc(C2(O)OC(=O)C(c3ccc4c(c3)OCO4)=C2Cc2ccccc2)cc1 (stereo not drawn) | 1150 nM | 11000 nM
27 | COc1ccc(C2(O)OC(=O)C(c3ccc4c(c3)OCO4)=C2Cc2cccc(OC)c2)cc1 (stereo not drawn) | 3 nM | 260 nM
28 | COc1ccc(C2(O)OC(=O)C(c3ccc4c(c3)OCO4)=C2Cc2ccc(N(C)C)cc2)cc1 (stereo not drawn) | 28 nM | 1800 nM
29 | CSc1ccc(C2(O)OC(=O)C(c3ccc4c(c3)OCO4)=C2Cc2ccccc2)cc1 (stereo not drawn) | 170 nM | > 2500 nM
30 | COc1ccc(C2(O)OC(=O)C(c3ccc4c(c3)OCO4)=C2Cc2ccccc2)cc1C (stereo not drawn) | 12 nM | –
31 | COc1ccc(C2(O)OC(=O)C(c3ccc4c(c3)OCO4)=C2Cc2ccccc2)c(OC)c1 (stereo not drawn) | 13 nM | > 2500 nM
32 | COc1ccc(C2(O)OC(=O)C(c3cc(OC)cc(OC)c3)=C2Cc2ccccc2)cc1 (stereo not drawn) | 46 nM | 5200 nM
33 | COc1ccc(C2(O)OC(=O)C(c3ccc4c(c3)OCO4)=C2Cc2cccc([N+](=O)[O-])c2)cc1 (stereo not drawn) | 70 nM | > 25000 nM
34 | COc1ccc(C2(O)OC(=O)C(c3ccc4c(c3)OCO4)=C2Cc2cccnc2)cc1 (stereo not drawn) | 40 nM | > 2500 nM
35 | COc1ccc(C2(O)OC(=O)C(c3cc(OC)c4c(c3)OCO4)=C2Cc2cc(OC)c(OC)c(OC)c2)cc1C (stereo not drawn) | – | 180 nM
36 | O=C1OC(O)(c2ccc3c(c2)OCO3)C(Cc2ccccc2)=C1c1ccc2c(c1)OCO2 (stereo not drawn) | 19 nM | –
37 | COc1ccc(C2(O)OC(=O)C(c3cc(OC)c4c(c3)OCO4)=C2Cc2ccccc2)cc1C (stereo not drawn) | 8.2 nM | 1410 nM
38 | COC(=O)c1cccc(CC2=C(c3ccc4c(c3)OCO4)C(=O)OC2(O)c2ccc(OC)cc2)c1 (stereo not drawn) | 8.5 nM | –
39 | COc1ccc(C2(O)OC(=O)C(c3ccc4c(c3)OCO4)=C2Cc2cc(OC)c3c(c2)OCO3)cc1 (stereo not drawn) | 14 nM | 16000 nM
40 | COc1ccc(C2OC(=O)C(c3ccc4c(c3)OCO4)=C2Cc2ccccc2)cc1 (stereo not drawn) | 700 nM | > 2500 nM

Row | Compound | IC50 (Endothelin-1 receptor) | IC50 [1]
41 | COc1ccc(C2(O)OC(=O)C(c3ccc4c(c3)OCO4)=C2Cc2ccc3c(c2)OCO3)cc1 (stereo not drawn) | 16 nM | –
42 | COc1cccc(C2(O)OC(=O)C(c3ccc4c(c3)OCO4)=C2Cc2ccccc2)c1 (stereo not drawn) | 500 nM | 18000 nM
43 | COc1ccc(C2(O)OC(=O)C(c3ccc4c(c3)OCO4)=C2Cc2cccc3ccccc23)cc1 (stereo not drawn) | 18 nM | > 2500 nM
44 | COc1ccc(C2(O)OC(=O)C(c3ccc4c(c3)OCO4)=C2CC2CCCCCC2)cc1 (stereo not drawn) | 35 nM | –
45 | COc1ccc(C2(O)OC(=O)C(c3ccc4c(c3)OCO4)=C2Cc2ccc(NC(C)=O)cc2)cc1 (stereo not drawn) | 1.2 nM | –
46 | COc1cc(C2(O)OC(=O)C(c3ccc4c(c3)OCO4)=C2Cc2ccccc2)cc(OC)c1OC (stereo not drawn) | 25 nM | 4500 nM
47 | COc1ccc(C2(O)OC(=O)C(c3ccc4c(c3)OCO4)=C2Cc2ccc(SC)cc2)cc1 (stereo not drawn) | 3.9 nM | > 2500 nM
48 | COc1ccc(C2(O)OC(=O)C(c3ccc(OC)c(OC)c3)=C2Cc2ccccc2)cc1 (stereo not drawn) | 70 nM | –
49 | COc1ccc(C2(O)OC(=O)C(c3ccc4c(c3)OCO4)=C2Cc2ccc([N+](=O)[O-])cc2)cc1 (stereo not drawn) | 800 nM | 17000 nM
50 | COc1ccc(C2(O)OC(=O)C(c3ccc4c(c3)OCO4)=C2Cc2cccc3c2CCc2ccccc2C3=O)cc1 (stereo not drawn) | 16000 nM | 10000 nM
51 | COc1ccc(C2(O)OC(=O)C(c3ccc4c(c3)OCO4)=C2Cc2cccc(OC)c2OC)cc1 (stereo not drawn) | 11 nM | –
52 | COc1ccc(C2(O)OC(=O)C(c3ccc4c(c3)OCO4)=C2Cc2ccc(-c3ccccc3)cc2)cc1 (stereo not drawn) | 200 nM | –
53 | COc1ccc(C2OC(=O)C(c3ccc4c(c3)OCO4)=C2Cc2cc(OC)c(OC)c(OC)c2)cc1 (stereo not drawn) | – | > 25000 nM
54 | COc1ccc(C2(O)OC(=O)C(c3ccc4c(c3)OCO4)=C2Cc2ccc(OC)c(OC)c2)cc1 (stereo not drawn) | 1.4 nM | –
55 | COc1ccc(C2(O)OC(=O)C(c3ccc4c(c3)OCO4)=C2CC2CCCCC2)cc1 (stereo not drawn) | 13 nM | 225 nM
56 | COc1ccc(C2(O)OC(=O)C(c3ccc4c(c3)OCO4)=C2Cc2ccc3c(c2)OCCO3)cc1 (stereo not drawn) | 7.5 nM | 1600 nM
57 | COc1ccc(C2(O)OC(=O)C(c3ccc4c(c3)OCO4)=C2Cc2ccc(Cl)c(Cl)c2)cc1 (stereo not drawn) | 150 nM | > 2500 nM
58 | COc1ccc(C2(O)OC(=O)C(c3ccc4c(c3)OCO4)=C2Cc2ccc(OC)c(C)c2)cc1 (stereo not drawn) | – | 1140 nM
